Source: ChEMBL document CHEMBL4673212, “Investigation of synergistic antimicrobial effects of the drug combinations of meropenem and 1,2-benzisoselenazol-3(2H)-one derivatives on carbapenem-resistant Enterobacteriaceae producing NDM-1” (Eur J Med Chem, 2018)
In brackets after ≈: the same amount, converted by molar mass.

Columns and labels:
Escherichia coli [1] = assay: Potentiation of meropenem-induced antibacterial activity against Escherichia coli TG1 transformed with IncX3 plasmid expressing blaNDM-1 assessed as bacterial growth inhibition by measuring meropenem MIC incubated for overnight by CLSI protocol based assay; format: functional; details: time 12 hrs
Escherichia coli [2] = assay: Synergistic antibacterial activity against Escherichia coli TG1 transformed with IncX3 plasmid expressing blaNDM-1 assessed as fractional inhibitory concentration index in presence of meropenem incubated for overnight by CLSI protocol based assay; format: functional; details: time 12 hrs
Procedure, shortened: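 FIC index from MICs of compound alone, meropenem alone, and the 1:1 (mass) compound–meropenem combination, read by eye after overnight incubation in a CLSI-based assay. FIC index = MICcombo/MICcpd + MICcombo/MICMem. FIC index ≤0.5 counted as synergy. At least triplicate assays. Clinical NDM-1 isolates for 17-39; E. coli TG1 carrying the IncX3 blaNDM-1 plasmid for 15.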

Escherichia coli [3] = assay: Synergistic antibacterial activity against Escherichia coli TG1 transformed with IncX3 plasmid expressing blaNDM-1 assessed as ratio of negative logarithm of fractional inhibitory concentration index to non-hydrogen atom in presence of meropenem incubated for overnight by CLSI protocol based assay; format: functional; details: time 12 hrs
Procedure, shortened: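 In E. coli TG1 carrying the IncX3 blaNDM-1 plasmid, the FIC index was taken from overnight CLSI-based MICs of compound, meropenem and their 1:1 mass mixture, read by eye. Synergistic efficiency = −ln(FIC index) divided by the number of non-hydrogen atoms. At least triplicate assays.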

[4] = Growth inhibition of Escherichia coli TG1 transformed with IncX3 plasmid expressing blaNDM-1 incubated for overnight by CLSI protocol based assay; details: 12 h
[5] = Inhibition of bacterial VIM-1; set-up: species or system Bacteria
[6] = Inhibition of recombinant bacterial NDM-1 by fluorogenic assay; set-up: species or system Bacteria
[7] = Competitive inhibition of recombinant bacterial His6-tagged TEV protease site linked NDM-1 (32 to […] residues) expressed in Escherichia coli BL21 (DE3); set-up: species or system Bacteria
[8] = Covalent inhibition of bacterial NDM-1; set-up: species or system Bacteria

Row | IC50 [6] [µM] | IC50 [7] [µM] | Ki [8] [µM] | SMILES | MIC (Escherichia coli [1]) [µg/mL] | fractional inhibitory concentration index (FICI) (Escherichia coli [2]) | Ratio (Escherichia coli [3]) | MIC [4] | IC50 [5] [µM]
1 | – | – | – | O=c1c2ccccc2[se]n1CCO | 16 | 0.75 | 0.022 | 32 µg/mL (≈ 132 µM) | –
2 | – | – | – | O=c1c2ccccc2[se]n1-c1ccc(Cl)cc1 | 4 | 0.094 | 0.139 | >= 128 ug ml-1 | –
3 | – | – | – | CC(C)(CC(=O)NCCn1[se]c2ccccc2c1=O)C(F)(F)F | 8 | 0.188 | 0.073 | >= 128 ug ml-1 | –
4 | – | – | – | CCN(CC)CCn1[se]c2ccccc2c1=O | 16 | 0.5 | 0.041 | 64 µg/mL (≈ 215 µM) | –
5 | – | – | – | CC(C)(OC(=O)NCCCn1[se]c2ccccc2c1=O)C(F)(F)F | 8 | 0.188 | 0.07 | >= 128 ug ml-1 | –
6 | – | – | – | O=C(NCCn1[se]c2ccccc2c1=O)OCc1ccccc1 | 16 | 0.375 | 0.043 | >= 128 ug ml-1 | –
7 | – | – | – | O=c1c2ccccc2[se]n1-c1ccc(CO)cc1 | 16 | 0.375 | 0.054 | >= 128 ug ml-1 | –
8 | – | – | – | O=c1c2ccccc2[se]n1CCNCc1ccccc1 | 8 | 0.188 | 0.084 | >= 128 ug ml-1 | –
9 | – | – | – | O=C(O)Cn1[se]c2ccccc2c1=O | 2 | 0.281 | 0.091 | 8 µg/mL (≈ 31.2 µM) | –
10 | – | – | – | CC(C)c1ccc(-n2[se]c3ccccc3c2=O)cc1 | 16 | 0.375 | 0.052 | >= 128 ug ml-1 | –
11 | – | – | – | CCN1CCC[C@H]1Cn1[se]c2ccccc2c1=O | 16 | 0.5 | 0.039 | 64 µg/mL (≈ 207 µM) | –
12 | – | – | – | O=c1c2ccccc2[se]n1CCC1CCOCC1 | 8 | 0.188 | 0.084 | >= 128 ug ml-1 | –
13 | – | – | – | Cl.NCCCn1[se]c2ccccc2c1=O | 2 | 0.281 | 0.091 | 8 µg/mL | –
14 | – | – | – | CCN1CCC[C@@H]1Cn1[se]c2ccccc2c1=O | 16 | 0.5 | 0.039 | 64 µg/mL (≈ 207 µM) | –
15 | – | – | – | O=c1c2ccccc2[se]n1C1CCCCC1 | 8 | 0.25 | 0.087 | 64 µg/mL (≈ 228 µM) | –
16 | – | – | – | O=c1c2ccccc2[se]n1S(=O)(=O)c1ccc(Cl)cc1 | 16 | 0.375 | 0.049 | >= 128 ug ml-1 | –
17 | – | – | – | CC1CN(CCn2[se]c3ccccc3c2=O)CC(C)O1 (stereo not given) | 16 | 0.375 | 0.049 | >= 128 ug ml-1 | –
18 | – | – | – | O=C(O)[C@@H]1SC[C@H]2CS[C@H](CS)N21 | – | – | – | – | 23
19 | – | – | – | COP(=O)(NCCn1[se]c2ccccc2c1=O)OC | 8 | 0.188 | 0.084 | >= 128 ug ml-1 | –
20 | – | – | – | O=C1CC[Se]N1c1ccccc1 | 32 | 0.75 | 0.024 | >= 128 ug ml-1 | –
21 | – | – | – | O=c1c2ccccc2[se]n1Cc1cccc(-c2ccccc2)c1 | 16 | 0.375 | 0.043 | >= 128 ug ml-1 | –
22 | 0.004 | – | – | NCCNCc1ccc(C(=O)N[C@H]2Cc3cccc(C(=O)O)c3O[B-]2(O)O)cc1 | – | – | – | – | –
23 | – | – | – | O=C(NCCn1[se]c2ccccc2c1=O)c1ccccc1 | 16 | 0.375 | 0.047 | >= 128 ug ml-1 | –
24 | – | – | – | Cc1ccc(C(=O)NCCn2[se]c3ccccc3c2=O)cc1 | 8 | 0.188 | 0.076 | >= 128 ug ml-1 | –
25 | – | – | – | COc1ccc(Cn2[se]c3ccccc3c2=O)cc1 | 8 | 0.188 | 0.088 | >= 128 ug ml-1 | –

Row | IC50 [6] [µM] | IC50 [7] [µM] | Ki [8] [µM] | SMILES | MIC (Escherichia coli [1]) [µg/mL] | fractional inhibitory concentration index (FICI) (Escherichia coli [2]) | Ratio (Escherichia coli [3]) | MIC [4] | IC50 [5] [µM]
26 | – | 0.7 | – | O=C(O)[C@H]1CCCCN1C(=O)C(CS)Cc1ccccc1 (mixture of isomers) | – | – | – | – | –
27 | – | – | – | CCCC[n+]1ccn(CCCn2[se]c3ccccc3c2=O)c1 | 8 | 0.188 | 0.076 | >= 128 ug ml-1 | –
28 | – | – | – | O=c1c2ccccc2[se]n1CCN1CCOCC1 | 16 | 0.5 | 0.039 | 64 µg/mL (≈ 206 µM) | –
29 | – | – | – | O=c1c2ccccc2[se]n1CCCn1ccnc1 | 16 | 0.375 | 0.054 | >= 128 ug ml-1 | –
30 | – | – | – | O=c1c2ccccc2[se]n1CCN1CCCCC1 | 16 | 0.375 | 0.054 | >= 128 ug ml-1 | –
31 | – | – | 2300 | N[C@@H](C(=O)N[C@@H]1C(=O)N2C(C(=O)O)=C(Cl)CS[C@H]12)c1ccccc1 [CEFACLOR ANHYDROUS] | – | – | – | – | –
32 | – | – | – | O=C(NCCn1[se]c2ccccc2c1=O)c1cccs1 | 8 | 0.188 | 0.084 | >= 128 ug ml-1 | –
33 | – | – | – | O=c1c2ccccc2[se]n1Cc1ccccc1 | 8 | 0.375 | 0.058 | 32 µg/mL (≈ 111 µM) | –
34 | – | – | – | O=C(NCCn1[se]c2ccccc2c1=O)c1ccc(F)cc1F | 32 | 0.75 | 0.013 | >= 128 ug ml-1 | –
35 | – | – | – | O=C(O)c1cccc(-n2[se]c3ccccc3c2=O)c1 | 8 | 0.375 | 0.052 | 32 µg/mL (≈ 101 µM) | –
36 | – | – | – | COc1cccc(C(=O)n2[se]c3ccccc3c2=O)c1 | 8 | 0.188 | 0.084 | >= 128 ug ml-1 | –
37 | – | – | – | C[C@@H](O)[C@H]1C(=O)N2C(C(=O)O)=C(S[C@@H]3CN[C@H](C(=O)N(C)C)C3)[C@H](C)[C@H]12 [MEROPENEM] | – | – | – | 64 µg/mL (≈ 167 µM) | –
38 | – | – | – | CN(C)CCn1[se]c2ccccc2c1=O | 16 | 0.375 | 0.065 | >= 128 ug ml-1 | –
39 | – | – | – | CC(C)(C)OC(=O)NCCCn1[se]c2ccccc2c1=O | 8 | 0.188 | 0.08 | >= 128 ug ml-1 | –
40 | – | – | – | O=C(O)c1ccc(-n2[se]c3ccccc3c2=O)cc1 | 4 | 0.125 | 0.109 | 64 µg/mL (≈ 201 µM) | –
41 | – | – | – | C#CCn1[se]c2ccccc2c1=O | 8 | 0.25 | 0.107 | 64 µg/mL (≈ 271 µM) | –
42 | – | – | – | COc1ccc(-n2[se]c3ccccc3c2=O)cc1 | 16 | 0.375 | 0.054 | >= 128 ug ml-1 | –
43 | – | – | – | O=c1c2ccccc2[se]n1Cc1cccc(N2CCCCC2)c1 | 16 | 0.375 | 0.043 | >= 128 ug ml-1 | –
44 | – | – | – | CCN(CC)CCCC(C)n1[se]c2ccccc2c1=O (stereo not given) | 8 | 0.188 | 0.084 | >= 128 ug ml-1 | –
45 | – | – | – | O=c1c2ccccc2[se]n1-c1ccncc1 | 32 | 0.75 | 0.018 | >= 128 ug ml-1 | –
46 | – | – | – | CC(C)(C)CC(=O)NCCn1[se]c2ccccc2c1=O | 8 | 0.188 | 0.084 | >= 128 ug ml-1 | –
47 | – | – | – | C[C@H](C(=O)N[C@H](C)C(=O)O)n1[se]c2ccccc2c1=O | 16 | 0.375 | 0.049 | >= 128 ug ml-1 | –
48 | – | – | – | Cl.NCCn1[se]c2ccccc2c1=O | 4 | 1.063 | -0.005 | 4 µg/mL | –
49 | – | – | – | O=C1N[Se]c2ccccc2C(=O)N1 | 8 | 0.25 | 0.107 | 64 µg/mL (≈ 265 µM) | –
50 | – | – | – | COc1ccc(-n2[se]c3ccccc3c2=O)cc1Cl | 32 | 0.75 | 0.015 | >= 128 ug ml-1 | –
